{"source": "ChEMBL document CHEMBL3817818", "about": "“Synthesis and evaluation of fluorescent Pam3Cys peptide conjugates” (Bioorg Med Chem Lett, 2016)", "key": {"[1]": {"assay": "Aqueous solubility of compound", "assay_type": "physicochemical", "details": "buffer"}, "[2]": {"biological_target": "Toll-like receptor 2 (Mus musculus) (UniProt Q9QUN7)", "sequence (Q9QUN7 whole entry)": "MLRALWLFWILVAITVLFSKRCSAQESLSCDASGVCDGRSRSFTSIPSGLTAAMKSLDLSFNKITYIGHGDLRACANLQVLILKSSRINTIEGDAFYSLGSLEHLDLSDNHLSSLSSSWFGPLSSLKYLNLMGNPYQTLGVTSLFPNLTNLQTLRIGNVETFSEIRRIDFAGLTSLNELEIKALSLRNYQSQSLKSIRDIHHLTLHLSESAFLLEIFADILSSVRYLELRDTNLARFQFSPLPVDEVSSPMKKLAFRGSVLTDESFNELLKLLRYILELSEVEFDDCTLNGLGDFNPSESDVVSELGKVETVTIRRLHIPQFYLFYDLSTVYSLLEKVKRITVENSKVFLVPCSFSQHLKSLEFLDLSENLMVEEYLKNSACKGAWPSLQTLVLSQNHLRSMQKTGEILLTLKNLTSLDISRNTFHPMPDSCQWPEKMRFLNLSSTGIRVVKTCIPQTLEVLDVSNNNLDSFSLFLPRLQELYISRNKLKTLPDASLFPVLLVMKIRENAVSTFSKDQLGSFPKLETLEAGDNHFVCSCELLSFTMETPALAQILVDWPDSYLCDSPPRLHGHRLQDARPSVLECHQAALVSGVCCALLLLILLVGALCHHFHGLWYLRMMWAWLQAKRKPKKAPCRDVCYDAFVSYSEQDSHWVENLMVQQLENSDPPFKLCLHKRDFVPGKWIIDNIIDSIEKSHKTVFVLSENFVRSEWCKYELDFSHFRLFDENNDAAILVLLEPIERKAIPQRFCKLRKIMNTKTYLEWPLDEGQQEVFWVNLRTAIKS", "assay": "Agonist activity at TLR2 in H-2b harboring B6 mouse DC assessed as cell maturation by measuring increase in IL-12 p40 production at 0.0625 to 1 uM incubated for 48 hrs by sandwich ELISA", "procedure,_shortened": "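Supernatants were harvested and IL-12 secretion measured by ELISA. Data shown are one representative of three independent experiments.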"}, "[3]": {"biological_target": "Toll-like receptor 4 (Homo sapiens) (UniProt O00206)", "sequence (O00206 whole entry)": "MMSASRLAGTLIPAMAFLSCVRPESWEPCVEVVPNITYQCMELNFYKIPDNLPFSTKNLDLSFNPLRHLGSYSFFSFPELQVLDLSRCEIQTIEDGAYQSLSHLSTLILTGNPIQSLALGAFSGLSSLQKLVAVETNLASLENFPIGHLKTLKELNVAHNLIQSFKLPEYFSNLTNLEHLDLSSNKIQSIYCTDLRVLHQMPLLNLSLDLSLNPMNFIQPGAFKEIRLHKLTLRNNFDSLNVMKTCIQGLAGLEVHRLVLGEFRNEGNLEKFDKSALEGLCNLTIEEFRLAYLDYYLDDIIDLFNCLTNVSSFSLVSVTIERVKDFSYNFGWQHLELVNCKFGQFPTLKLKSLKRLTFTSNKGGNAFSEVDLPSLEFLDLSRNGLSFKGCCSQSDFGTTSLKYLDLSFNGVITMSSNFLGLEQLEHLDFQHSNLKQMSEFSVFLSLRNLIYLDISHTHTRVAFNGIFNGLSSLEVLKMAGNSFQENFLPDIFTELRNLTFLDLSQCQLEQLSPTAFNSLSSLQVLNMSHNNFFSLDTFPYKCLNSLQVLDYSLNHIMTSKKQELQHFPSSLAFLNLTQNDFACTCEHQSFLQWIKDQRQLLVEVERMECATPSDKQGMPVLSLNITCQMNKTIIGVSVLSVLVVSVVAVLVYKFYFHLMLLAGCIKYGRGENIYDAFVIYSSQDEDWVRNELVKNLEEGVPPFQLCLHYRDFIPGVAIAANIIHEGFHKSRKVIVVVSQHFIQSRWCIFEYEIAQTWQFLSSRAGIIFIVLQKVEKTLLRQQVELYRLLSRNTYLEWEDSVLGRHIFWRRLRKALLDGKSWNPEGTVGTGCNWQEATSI", "assay": "Agonist activity at human TLR4 expressed in HEK cells assessed as increase in IL-8 production at 25 to 100 nM incubated for 24 hrs by ELISA", "assay_type": "cell-based", "details": "HEK293"}, "[4]": {"biological_target": "Toll-like receptor 2 (Homo sapiens) (UniProt O60603)", "sequence (O60603 whole entry)": "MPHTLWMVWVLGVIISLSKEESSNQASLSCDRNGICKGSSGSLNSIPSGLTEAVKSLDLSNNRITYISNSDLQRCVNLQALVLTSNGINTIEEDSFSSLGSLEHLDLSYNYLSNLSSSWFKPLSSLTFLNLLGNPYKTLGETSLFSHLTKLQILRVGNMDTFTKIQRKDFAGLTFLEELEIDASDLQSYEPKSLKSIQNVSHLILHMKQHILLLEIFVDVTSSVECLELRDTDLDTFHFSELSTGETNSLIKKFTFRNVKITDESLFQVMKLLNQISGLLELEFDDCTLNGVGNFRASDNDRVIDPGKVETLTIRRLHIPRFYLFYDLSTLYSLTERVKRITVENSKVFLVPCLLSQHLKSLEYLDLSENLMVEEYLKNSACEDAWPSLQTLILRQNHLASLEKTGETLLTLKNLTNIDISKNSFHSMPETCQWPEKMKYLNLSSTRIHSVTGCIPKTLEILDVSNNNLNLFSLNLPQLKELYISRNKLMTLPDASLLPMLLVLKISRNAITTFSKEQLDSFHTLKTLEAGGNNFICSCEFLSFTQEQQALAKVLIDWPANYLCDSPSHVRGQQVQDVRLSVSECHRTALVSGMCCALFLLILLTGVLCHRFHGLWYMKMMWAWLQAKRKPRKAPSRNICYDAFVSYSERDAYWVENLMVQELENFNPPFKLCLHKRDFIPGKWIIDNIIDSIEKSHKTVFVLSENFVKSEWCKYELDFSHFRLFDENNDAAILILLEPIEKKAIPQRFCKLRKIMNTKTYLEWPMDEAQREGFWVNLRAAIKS", "assay": "Agonist activity at human TLR2 expressed in HEK cells assessed as increase in IL-8 production at 25 to 100 nM incubated for 24 hrs by ELISA", "assay_type": "cell-based", "details": "HEK293", "procedure,_shortened": "(§1)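 HEK cells transfected with human TLR2 were incubated 24 h with conjugates at 100–25 nM, or with Pam₃CysSK₄ at 100 ng/mL. Receptor activation was read as IL-8 produced in the assay. Error bars are SD.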"}, "[5]": {"biological_target": "Toll-like receptor 2 (Homo sapiens) (UniProt O60603)", "assay": "Agonist activity at human TLR2 expressed in HEK cells assessed as increase in IL-8 production at 100 ng/ml incubated for 24 hrs by ELISA", "assay_type": "cell-based", "details": "HEK293", "procedure,_shortened": "as §1"}, "[6]": {"assay": "Drug uptake in H-2b harboring B6 mouse DC at 1 uM after 15 mins by confocal microscopic analysis", "assay_type": "ADME", "details": "in vitro, 0.25 h", "procedure,_shortened": "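Dendritic cells were exposed to conjugate for 15 min. Uptake and intracellular localisation were imaged by confocal laser scanning microscopy. Images are representative of multiple cells in at least 3 experiments.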"}}, "note": "The source made the active and inactive calls. The calls are words filed in the database; no cut-off is given here. Where a SMILES comes first, the peptide text is derived from it. The star is where a group is joined. Propyl(2R-PamO,3-PamO) = CCCCCCCCCCCCCCCC(=O)OC[C@H](C*)OC(=O)CCCCCCCCCCCCCCC; X1 = CCCCCCCCCCCCCCCC(=O)OC[C@@H](C*)OC(=O)CCCCCCCCCCCCCCC; Palmitoyl = CCCCCCCCCCCCCCCC(=O)*"}
{"compound": "CCCCCCCCCCCCCCCC(=O)N[C@H](CSC[C@H](COC(=O)CCCCCCCCCCCCCCC)OC(=O)CCCCCCCCCCCCCCC)C(=O)N[C@H](CO)C(=O)N[C@H](CCCCN)C(=O)N[C@H](CCCCN)C(=O)N[C@H](CCCCN)C(=O)N[C@H](CCCCN)C(=O)N[C@H](CC(=O)O)C(=O)N[C@H](CCC(=O)O)C(=O)N[C@@H](C(=O)N[C@H](CO)C(=O)NCC(=O)N[C@H](CC(C)C)C(=O)N[C@H](CCC(=O)O)C(=O)N[C@H](CCC(N)=O)C(=O)N[C@H](CC(C)C)C(=O)N[C@H](CCC(=O)O)C(=O)N[C@H](CO)C(=O)N[C@@H](C(=O)N[C@@H](C(=O)N[C@H](CC(N)=O)C(=O)N[C@H](Cc1ccccc1)C(=O)N[C@@H](CCC(=O)O)C(=O)N[C@H](CCCCn1nnc2c1CC[C@@H]1[C@H](CC2)[C@@H]1COC(=O)NCCOCCOCCNC(=O)c1ccc(-c2c3ccc(=[N+](C)C)cc-3oc3cc(N(C)C)ccc23)c(C(=O)[O-])c1)C(=O)N[C@@H](CC(C)C)C(=O)O)[C@@H](C)CC)[C@@H](C)CC)C(C)C", "values": [{"measurement": "solubility", "setting": "[1]", "value": "Insoluble"}, {"measurement": "Activity", "setting": "[2]", "value": "Active"}]}
{"compound": "CCCCCCCCCCCCCCCC(=O)N[C@@H](CSC[C@@H](COC(=O)CCCCCCCCCCCCCCC)OC(=O)CCCCCCCCCCCCCCC)C(=O)N[C@@H](CO)C(=O)N[C@@H](CCCCN)C(=O)N[C@@H](CCCCN)C(=O)N[C@@H](CCCCN)C(=O)N[C@@H](CCCCN)C(=O)N[C@@H](CC(=O)O)C(=O)N[C@@H](CCC(=O)O)C(=O)N[C@H](C(=O)N[C@@H](CO)C(=O)NCC(=O)N[C@@H](CC(C)C)C(=O)N[C@@H](CCC(=O)O)C(=O)N[C@@H](CCC(N)=O)C(=O)N[C@@H](CC(C)C)C(=O)N[C@@H](CCC(=O)O)C(=O)N[C@@H](CO)C(=O)N[C@H](C(=O)N[C@H](C(=O)N[C@@H](CC(N)=O)C(=O)N[C@@H](Cc1ccccc1)C(=O)N[C@H](CCC(=O)O)C(=O)N[C@@H](CCCCn1nnc2c1CC[C@H]1[C@@H](CC2)[C@H]1COC(=O)NCCOCCOCCNC(=O)CCCC[N+]1=C(/C=C/C=C/C=C2\\N(C)c3ccccc3C2(C)C)C(C)(C)c2ccccc21)C(=O)N[C@H](CC(C)C)C(=O)O)[C@H](C)CC)[C@H](C)CC)C(C)C", "values": [{"measurement": "Activity", "setting": "[3]", "value": "inactive"}, {"measurement": "Activity", "setting": "[4]", "value": "Active"}, {"measurement": "Activity", "setting": "[2]", "value": "Active"}]}
{"compound": "CCCCCCCCCCCCCCCC(=O)N[C@@H](CSC[C@@H](COC(=O)CCCCCCCCCCCCCCC)OC(=O)CCCCCCCCCCCCCCC)C(=O)N[C@@H](CO)C(=O)N[C@@H](CCCCN)C(=O)N[C@@H](CCCCN)C(=O)N[C@@H](CCCCN)C(=O)N[C@@H](CCCCN)C(=O)O", "note": "(Palmitoyl-C(Propyl(2R-PamO,3-PamO))SKKKK-OH)", "values": [{"measurement": "Activity", "setting": "[5]", "value": "Active"}]}
{"compound": "CCCCCCCCCCCCCCCC(=O)N[C@@H](CSC[C@H](COC(=O)CCCCCCCCCCCCCCC)OC(=O)CCCCCCCCCCCCCCC)C(=O)N[C@@H](CO)C(=O)N[C@@H](CCCCN)C(=O)N[C@@H](CCCCN)C(=O)N[C@@H](CCCCN)C(=O)N[C@@H](CCCCN)C(=O)N[C@@H](CC(=O)O)C(=O)N[C@@H](CCC(=O)O)C(=O)N[C@H](C(=O)N[C@@H](CO)C(=O)NCC(=O)N[C@@H](CC(C)C)C(=O)N[C@@H](CCC(=O)O)C(=O)N[C@@H](CCC(N)=O)C(=O)N[C@@H](CC(C)C)C(=O)N[C@@H](CCC(=O)O)C(=O)N[C@@H](CO)C(=O)N[C@H](C(=O)N[C@H](C(=O)N[C@@H](CC(N)=O)C(=O)N[C@@H](Cc1ccccc1)C(=O)N[C@@H](CCC(=O)O)C(=O)N[C@@H](CCCCn1nnc2c1CC[C@H]1[C@@H](CC2)[C@H]1COC(=O)NCCOCCOCCNC(=O)CCCC[N+]1=C(/C=C/C=C/C=C2\\N(C)c3ccccc3C2(C)C)C(C)(C)c2ccccc21)C(=O)N[C@@H](CC(C)C)C(=O)O)[C@@H](C)CC)[C@@H](C)CC)C(C)C", "values": [{"measurement": "Drug uptake", "setting": "[6]", "value": "Active"}]}
{"compound": "CCCCCCCCCCCCCCCC(=O)N[C@@H](CSC[C@@H](COC(=O)CCCCCCCCCCCCCCC)OC(=O)CCCCCCCCCCCCCCC)C(=O)N[C@@H](CO)C(=O)N[C@@H](CCCCN)C(=O)N[C@@H](CCCCN)C(=O)N[C@@H](CCCCN)C(=O)N[C@@H](CCCCN)C(=O)N[C@@H](CC(=O)O)C(=O)N[C@@H](CCC(=O)O)C(=O)N[C@H](C(=O)N[C@@H](CO)C(=O)NCC(=O)N[C@@H](CC(C)C)C(=O)N[C@@H](CCC(=O)O)C(=O)N[C@@H](CCC(N)=O)C(=O)N[C@@H](CC(C)C)C(=O)N[C@@H](CCC(=O)O)C(=O)N[C@@H](CO)C(=O)N[C@H](C(=O)N[C@H](C(=O)N[C@@H](CC(N)=O)C(=O)N[C@@H](Cc1ccccc1)C(=O)N[C@@H](CCC(=O)O)C(=O)N[C@@H](CCCCN)C(=O)N[C@@H](CC(C)C)C(=O)O)[C@@H](C)CC)[C@@H](C)CC)C(C)C", "note": "(Palmitoyl-C(Propyl(2R-PamO,3-PamO))SKKKKDEVSGLEQLESIINFEKL-OH)", "values": [{"measurement": "Activity", "setting": "[3]", "value": "inactive"}, {"measurement": "Activity", "setting": "[4]", "value": "Active"}, {"measurement": "Activity", "setting": "[2]", "value": "Active"}]}
{"compound": "CCCCCCCCCCCCCCCC(=O)N[C@@H](CSC[C@H](COC(=O)CCCCCCCCCCCCCCC)OC(=O)CCCCCCCCCCCCCCC)C(=O)N[C@@H](CO)C(=O)N[C@@H](CCCCN)C(=O)N[C@@H](CCCCN)C(=O)N[C@@H](CCCCN)C(=O)N[C@@H](CCCCN)C(=O)N[C@@H](CC(=O)O)C(=O)N[C@@H](CCC(=O)O)C(=O)N[C@H](C(=O)N[C@@H](CO)C(=O)NCC(=O)N[C@@H](CC(C)C)C(=O)N[C@@H](CCC(=O)O)C(=O)N[C@@H](CCC(N)=O)C(=O)N[C@@H](CC(C)C)C(=O)N[C@@H](CCC(=O)O)C(=O)N[C@@H](CO)C(=O)N[C@H](C(=O)N[C@H](C(=O)N[C@@H](CC(N)=O)C(=O)N[C@@H](Cc1ccccc1)C(=O)N[C@@H](CCC(=O)O)C(=O)N[C@@H](CCCCN)C(=O)N[C@@H](CC(C)C)C(=O)O)[C@@H](C)CC)[C@@H](C)CC)C(C)C", "note": "(Palmitoyl-C(X1)SKKKKDEVSGLEQLESIINFEKL-OH)", "values": [{"measurement": "Activity", "setting": "[3]", "value": "inactive"}, {"measurement": "Activity", "setting": "[4]", "value": "inactive"}, {"measurement": "Activity", "setting": "[2]", "value": "inactive"}]}
{"compound": "CCCCCCCCCCCCCCCC(=O)N[C@@H](CSC[C@@H](COC(=O)CCCCCCCCCCCCCCC)OC(=O)CCCCCCCCCCCCCCC)C(=O)N[C@@H](CO)C(=O)N[C@@H](CCCCN)C(=O)N[C@@H](CCCCN)C(=O)N[C@@H](CCCCN)C(=O)N[C@@H](CCCCN)C(=O)N[C@@H](CC(=O)O)C(=O)N[C@@H](CCC(=O)O)C(=O)N[C@H](C(=O)N[C@@H](CO)C(=O)NCC(=O)N[C@@H](CC(C)C)C(=O)N[C@@H](CCC(=O)O)C(=O)N[C@@H](CCC(N)=O)C(=O)N[C@@H](CC(C)C)C(=O)N[C@@H](CCC(=O)O)C(=O)N[C@@H](CO)C(=O)N[C@H](C(=O)N[C@H](C(=O)N[C@@H](CC(N)=O)C(=O)N[C@@H](Cc1ccccc1)C(=O)N[C@@H](CCC(=O)O)C(=O)N[C@@H](CCCCn1nnc2c1CC[C@H]1[C@@H](CC2)[C@H]1COC(=O)NCCOCCOCCNC(=O)CCCC[N+]1=C(/C=C/C=C/C=C2\\N(C)c3ccccc3C2(C)C)C(C)(C)c2ccccc21)C(=O)N[C@@H](CC(C)C)C(=O)O)[C@@H](C)CC)[C@@H](C)CC)C(C)C", "values": [{"measurement": "Drug uptake", "setting": "[6]", "value": "Active"}]}
{"compound": "CCCCCCCCCCCCCCCC(=O)N[C@H](CSC[C@@H](COC(=O)CCCCCCCCCCCCCCC)OC(=O)CCCCCCCCCCCCCCC)C(=O)N[C@H](CO)C(=O)N[C@H](CCCCN)C(=O)N[C@H](CCCCN)C(=O)N[C@H](CCCCN)C(=O)N[C@H](CCCCN)C(=O)N[C@H](CC(=O)O)C(=O)N[C@H](CCC(=O)O)C(=O)N[C@@H](C(=O)N[C@H](CO)C(=O)NCC(=O)N[C@H](CC(C)C)C(=O)N[C@H](CCC(=O)O)C(=O)N[C@H](CCC(N)=O)C(=O)N[C@H](CC(C)C)C(=O)N[C@H](CCC(=O)O)C(=O)N[C@H](CO)C(=O)N[C@@H](C(=O)N[C@@H](C(=O)N[C@H](CC(N)=O)C(=O)N[C@H](Cc1ccccc1)C(=O)N[C@@H](CCC(=O)O)C(=O)N[C@H](CCCCn1nnc2c1CC[C@@H]1[C@H](CC2)[C@@H]1COC(=O)NCCOCCOCCNC(=O)c1ccc(-c2c3ccc(=[N+](C)C)cc-3oc3cc(N(C)C)ccc23)c(C(=O)[O-])c1)C(=O)N[C@@H](CC(C)C)C(=O)O)[C@@H](C)CC)[C@@H](C)CC)C(C)C", "values": [{"measurement": "solubility", "setting": "[1]", "value": "Insoluble"}, {"measurement": "Activity", "setting": "[2]", "value": "inactive"}]}
{"compound": "CCCCCCCCCCCCCCCC(=O)N[C@@H](CSC[C@H](COC(=O)CCCCCCCCCCCCCCC)OC(=O)CCCCCCCCCCCCCCC)C(=O)N[C@@H](CO)C(=O)N[C@@H](CCCCN)C(=O)N[C@@H](CCCCN)C(=O)N[C@@H](CCCCN)C(=O)N[C@@H](CCCCN)C(=O)N[C@@H](CC(=O)O)C(=O)N[C@@H](CCC(=O)O)C(=O)N[C@H](C(=O)N[C@@H](CO)C(=O)NCC(=O)N[C@@H](CC(C)C)C(=O)N[C@@H](CCC(=O)O)C(=O)N[C@@H](CCC(N)=O)C(=O)N[C@@H](CC(C)C)C(=O)N[C@@H](CCC(=O)O)C(=O)N[C@@H](CO)C(=O)N[C@H](C(=O)N[C@H](C(=O)N[C@@H](CC(N)=O)C(=O)N[C@@H](Cc1ccccc1)C(=O)N[C@H](CCC(=O)O)C(=O)N[C@@H](CCCCn1nnc2c1CC[C@H]1[C@@H](CC2)[C@H]1COC(=O)NCCOCCOCCNC(=O)CCCC[N+]1=C(/C=C/C=C/C=C2\\N(C)c3ccccc3C2(C)C)C(C)(C)c2ccccc21)C(=O)N[C@H](CC(C)C)C(=O)O)[C@H](C)CC)[C@H](C)CC)C(C)C", "values": [{"measurement": "Activity", "setting": "[3]", "value": "inactive"}, {"measurement": "Activity", "setting": "[4]", "value": "inactive"}, {"measurement": "Activity", "setting": "[2]", "value": "inactive"}]}
